How the values were obtained:
[1] = biological target: Serotonin 4 (5-HT4) receptor (Sus scrofa, UniProt Q6Q253); test: The compound was tested for binding affinity against 5-hydroxytryptamine 4 receptor
[2] = biological target: 5-hydroxytryptamine receptor 1B (Sus scrofa, UniProt P79399); test: The compound was tested for binding affinity against 5-hydroxytryptamine 1B receptor
How it was run: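 Pig caudate membranes washed at 37 °C to remove endogenous 5-HT, in 50 mM Tris-HCl pH 7.7. Incubated 45 min at 25 °C with 4 nM [3H]sumatriptan plus CaCl2, pargyline and ascorbate, test agent at 10^-6 M; 10 μM 5-HT for nonspecific binding. Filtration, scintillation counting; percent displacement of specific binding.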

[3] = biological target: T1, Adrenergic receptor alpha-1 (Homo sapiens, UniProt P35348+P25100+P35368); test: The compound was tested for binding affinity against human Alpha-1 adrenergic receptor; type: protein assay
T1 sequence (P35348 whole entry): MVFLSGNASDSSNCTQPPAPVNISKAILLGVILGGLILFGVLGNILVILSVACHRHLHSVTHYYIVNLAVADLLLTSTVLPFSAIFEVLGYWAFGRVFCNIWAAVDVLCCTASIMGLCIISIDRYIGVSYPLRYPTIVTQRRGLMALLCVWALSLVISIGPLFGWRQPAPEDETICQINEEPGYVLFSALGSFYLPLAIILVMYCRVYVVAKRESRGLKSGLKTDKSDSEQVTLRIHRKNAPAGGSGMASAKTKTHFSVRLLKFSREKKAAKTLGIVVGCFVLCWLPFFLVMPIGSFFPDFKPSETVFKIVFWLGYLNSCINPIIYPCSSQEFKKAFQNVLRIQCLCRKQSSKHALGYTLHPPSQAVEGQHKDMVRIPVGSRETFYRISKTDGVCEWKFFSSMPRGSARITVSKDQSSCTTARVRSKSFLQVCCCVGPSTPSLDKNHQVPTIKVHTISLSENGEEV
T1 sequence (P25100 whole entry): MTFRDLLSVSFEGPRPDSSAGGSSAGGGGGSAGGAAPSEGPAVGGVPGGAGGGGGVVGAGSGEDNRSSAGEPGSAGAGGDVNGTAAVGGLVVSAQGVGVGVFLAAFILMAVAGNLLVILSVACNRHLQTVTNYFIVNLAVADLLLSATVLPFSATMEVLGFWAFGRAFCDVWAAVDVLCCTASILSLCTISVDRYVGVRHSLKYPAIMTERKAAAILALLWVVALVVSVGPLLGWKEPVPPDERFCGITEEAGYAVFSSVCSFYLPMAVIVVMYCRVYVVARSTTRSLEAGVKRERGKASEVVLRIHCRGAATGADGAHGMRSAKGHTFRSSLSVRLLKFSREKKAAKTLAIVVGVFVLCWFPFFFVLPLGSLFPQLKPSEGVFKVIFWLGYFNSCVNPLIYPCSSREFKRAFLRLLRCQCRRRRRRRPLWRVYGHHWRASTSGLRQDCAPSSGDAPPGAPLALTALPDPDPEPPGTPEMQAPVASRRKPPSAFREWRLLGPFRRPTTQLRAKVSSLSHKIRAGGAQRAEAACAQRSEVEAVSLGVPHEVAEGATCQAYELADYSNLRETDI
T1 sequence (P35368 whole entry): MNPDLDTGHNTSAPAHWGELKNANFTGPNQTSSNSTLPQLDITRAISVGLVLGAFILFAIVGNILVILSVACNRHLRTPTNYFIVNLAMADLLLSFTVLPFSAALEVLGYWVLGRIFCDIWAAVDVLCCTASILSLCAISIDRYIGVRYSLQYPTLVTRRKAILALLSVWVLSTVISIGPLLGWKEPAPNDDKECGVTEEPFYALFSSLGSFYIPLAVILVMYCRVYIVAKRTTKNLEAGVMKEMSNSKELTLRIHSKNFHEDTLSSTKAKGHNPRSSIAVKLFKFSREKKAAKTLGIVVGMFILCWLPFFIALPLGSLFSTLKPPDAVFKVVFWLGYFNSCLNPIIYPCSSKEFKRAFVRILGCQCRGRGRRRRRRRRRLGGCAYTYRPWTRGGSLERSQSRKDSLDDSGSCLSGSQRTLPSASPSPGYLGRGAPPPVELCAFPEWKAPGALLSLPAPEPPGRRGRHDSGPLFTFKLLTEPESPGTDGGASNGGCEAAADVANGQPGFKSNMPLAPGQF
How it was run: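 Postmortem human cortex membranes, stored at −80 °C, assayed in 50 mM Tris-HCl pH 7.6. Incubated with 0.1 nM [3H]prazosin for 30 min at 30 °C, test agent at 10^-6 M or 10 concentrations; 5 μM phentolamine for nonspecific binding. IC50 by curve fitting, converted to Ki (Cheng–Prusoff).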

[4] = biological target: Histamine H1 receptor (Rattus norvegicus, UniProt P31390); test: The compound was tested for binding affinity against H1 receptor
[5] = biological target: 5-hydroxytryptamine receptor 2A (Rattus norvegicus, UniProt P14842); test: The compound was tested for binding affinity against 5-hydroxytryptamine 2A receptor
[6] = The compound was tested for binding affinity against MCB receptor
[7] = system: Rattus norvegicus; test: The compound was tested in vivo for induction of catalepsy in rat after ip administration; type: functional
How it was run: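 Male rats (130–190 g), groups of five, injected ip with compound solution (1 mL/kg). Catalepsy assessed at three times by placing each paw on a 45 mm rubber bung; a paw held 15 s scores 1 (group maximum 20 = 100%). ED50 from percent catalepsy at the final reading, by adapted Litchfield–Wilcoxon.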

[8] = biological target: T2, 5-hydroxytryptamine receptor 1A (Homo sapiens, UniProt P08908); test: The compound was tested for binding affinity against 5-hydroxytryptamine 1A receptor receptor
T2 sequence (P08908 whole entry): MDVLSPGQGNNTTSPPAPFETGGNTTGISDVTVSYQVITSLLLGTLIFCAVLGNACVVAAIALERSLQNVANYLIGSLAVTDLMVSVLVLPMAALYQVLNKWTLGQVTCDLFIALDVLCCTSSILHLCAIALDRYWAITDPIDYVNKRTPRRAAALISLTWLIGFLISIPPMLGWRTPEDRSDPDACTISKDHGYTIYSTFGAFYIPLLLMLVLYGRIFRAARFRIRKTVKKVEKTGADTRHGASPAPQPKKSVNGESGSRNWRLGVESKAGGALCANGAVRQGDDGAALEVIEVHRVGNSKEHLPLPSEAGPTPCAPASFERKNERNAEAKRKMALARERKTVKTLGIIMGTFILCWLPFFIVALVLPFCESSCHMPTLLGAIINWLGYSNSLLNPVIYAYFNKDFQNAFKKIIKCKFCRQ

Sequence of 5-hydroxytryptamine receptor 2A (P14842 whole entry): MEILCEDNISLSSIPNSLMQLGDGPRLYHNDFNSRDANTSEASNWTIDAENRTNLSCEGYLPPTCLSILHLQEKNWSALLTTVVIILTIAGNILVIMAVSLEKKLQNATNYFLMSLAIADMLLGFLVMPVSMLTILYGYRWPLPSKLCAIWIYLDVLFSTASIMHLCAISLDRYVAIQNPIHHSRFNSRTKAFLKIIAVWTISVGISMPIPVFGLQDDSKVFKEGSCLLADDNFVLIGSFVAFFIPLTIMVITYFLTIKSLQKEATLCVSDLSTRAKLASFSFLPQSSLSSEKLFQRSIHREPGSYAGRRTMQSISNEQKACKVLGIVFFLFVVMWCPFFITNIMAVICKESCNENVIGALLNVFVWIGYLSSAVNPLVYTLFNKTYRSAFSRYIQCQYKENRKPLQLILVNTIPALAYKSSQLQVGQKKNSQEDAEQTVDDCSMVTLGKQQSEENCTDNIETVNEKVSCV
Sequence of 5-hydroxytryptamine receptor 1B (P79399 whole entry): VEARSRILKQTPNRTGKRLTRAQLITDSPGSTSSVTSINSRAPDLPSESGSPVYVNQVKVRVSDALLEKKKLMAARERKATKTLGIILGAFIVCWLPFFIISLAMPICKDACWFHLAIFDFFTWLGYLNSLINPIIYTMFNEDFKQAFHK
Sequence of Serotonin 4 (5-HT4) receptor (Q6Q253 whole entry): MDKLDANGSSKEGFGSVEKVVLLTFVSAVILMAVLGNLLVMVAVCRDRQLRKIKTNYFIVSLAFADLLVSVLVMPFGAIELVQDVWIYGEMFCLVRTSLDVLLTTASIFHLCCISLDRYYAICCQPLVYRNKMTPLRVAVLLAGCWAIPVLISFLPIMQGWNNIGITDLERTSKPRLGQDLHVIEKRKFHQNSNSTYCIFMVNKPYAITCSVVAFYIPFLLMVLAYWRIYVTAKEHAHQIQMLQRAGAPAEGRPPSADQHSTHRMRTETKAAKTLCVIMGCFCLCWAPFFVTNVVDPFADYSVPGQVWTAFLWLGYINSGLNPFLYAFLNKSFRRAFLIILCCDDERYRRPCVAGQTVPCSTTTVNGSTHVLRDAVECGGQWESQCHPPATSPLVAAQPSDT
Sequence of Histamine H1 receptor (P31390 whole entry): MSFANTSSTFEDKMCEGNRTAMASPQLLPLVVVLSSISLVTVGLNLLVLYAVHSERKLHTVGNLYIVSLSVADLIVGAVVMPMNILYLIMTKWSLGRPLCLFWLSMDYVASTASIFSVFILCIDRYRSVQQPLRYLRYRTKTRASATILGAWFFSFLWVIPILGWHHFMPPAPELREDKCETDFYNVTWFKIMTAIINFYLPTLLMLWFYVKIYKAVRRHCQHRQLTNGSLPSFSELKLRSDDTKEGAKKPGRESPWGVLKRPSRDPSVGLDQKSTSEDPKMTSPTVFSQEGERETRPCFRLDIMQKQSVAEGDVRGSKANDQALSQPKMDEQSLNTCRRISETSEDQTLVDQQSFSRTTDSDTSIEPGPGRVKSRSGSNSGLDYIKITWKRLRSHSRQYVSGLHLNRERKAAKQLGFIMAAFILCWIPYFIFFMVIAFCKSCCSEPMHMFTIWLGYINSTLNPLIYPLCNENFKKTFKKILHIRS

COc1ccccc1N1CCC(CNCC2COc3ccc(Cl)cc3O2)CC1 (stereo not drawn)
Ki [1]: > 1000 nM | Ki [2]: > 1000 nM | Ki [3]: 181 nM | Ki [4]: > 1000 nM | Ki [5]: > 500 nM | Ki [6]: > 1000 nM | ED50 [7]: 188 mg/kg | Ki [8]: 3.6 nM

From ChEMBL document CHEMBL1132360, “N-Substituted (2,3-dihydro-1,4-benzodioxin-2-yl)methylamine derivatives as D(2) antagonists/5-HT(1A) partial agonists with potential as atypical antipsychotic agents” (J Med Chem, 1999)
